Measurements as given in ChEMBL document CHEMBL3352666, “Human Toll-like receptor 8-selective agonistic activities in 1-alkyl-1H-benzimidazol-2-amines” (J Med Chem, 2014).
The source made the active and inactive calls.

Experiments:
Assay type in all cases: cell-based
[1] = molecular target: Toll-like receptor 4 (Homo sapiens) (UniProt O00206); test: Agonist activity at human TLR4 stably expressed in HEK293 cells co-expressing secreted alkaline phosphatase assessed as NF-kappaB induction by liquid handler-assisted reporter gene assay
Sequence of Toll-like receptor 4 (Homo sapiens) (O00206 whole entry): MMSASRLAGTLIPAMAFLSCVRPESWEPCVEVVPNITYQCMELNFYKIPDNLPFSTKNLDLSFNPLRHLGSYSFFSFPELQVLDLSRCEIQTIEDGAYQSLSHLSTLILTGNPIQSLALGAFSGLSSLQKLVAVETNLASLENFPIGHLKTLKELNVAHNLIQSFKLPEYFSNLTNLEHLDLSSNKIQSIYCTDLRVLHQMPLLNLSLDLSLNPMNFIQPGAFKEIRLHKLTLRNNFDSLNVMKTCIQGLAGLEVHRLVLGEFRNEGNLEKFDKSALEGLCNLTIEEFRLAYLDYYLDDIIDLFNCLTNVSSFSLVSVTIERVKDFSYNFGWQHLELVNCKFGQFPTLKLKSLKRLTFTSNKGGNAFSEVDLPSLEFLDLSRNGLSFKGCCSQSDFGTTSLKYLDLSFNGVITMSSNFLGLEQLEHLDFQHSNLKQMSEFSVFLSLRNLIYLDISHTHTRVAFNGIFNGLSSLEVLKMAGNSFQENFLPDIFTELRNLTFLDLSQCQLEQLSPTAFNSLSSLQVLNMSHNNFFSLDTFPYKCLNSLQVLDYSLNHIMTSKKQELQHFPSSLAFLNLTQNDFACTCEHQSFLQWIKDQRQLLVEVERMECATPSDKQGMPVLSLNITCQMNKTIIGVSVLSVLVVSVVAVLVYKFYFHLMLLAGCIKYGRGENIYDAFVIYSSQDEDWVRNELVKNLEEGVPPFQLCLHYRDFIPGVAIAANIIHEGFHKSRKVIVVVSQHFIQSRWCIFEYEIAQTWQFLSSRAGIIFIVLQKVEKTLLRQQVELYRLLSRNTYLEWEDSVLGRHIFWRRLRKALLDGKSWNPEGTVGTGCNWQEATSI
In short: (§1)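 HEK293 reporter cells stably co-transfected with the respective human TLR or NOD receptor plus NF-κB/AP-1-driven secreted alkaline phosphatase, kept in selection medium. About 10^5 cells/ml were incubated with graded concentrations of test compound in 384-well format. Supernatant sAP was read colorimetrically at 620 nm with an alkaline phosphatase-specific chromogen in detection medium.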

[2] = molecular target: Toll-like receptor 3 (Homo sapiens) (UniProt O15455); test: Agonist activity at human TLR3 stably expressed in HEK293 cells co-expressing secreted alkaline phosphatase assessed as NF-kappaB induction by liquid handler-assisted reporter gene assay; in short: as §1
Sequence of Toll-like receptor 3 (Homo sapiens) (O15455 whole entry): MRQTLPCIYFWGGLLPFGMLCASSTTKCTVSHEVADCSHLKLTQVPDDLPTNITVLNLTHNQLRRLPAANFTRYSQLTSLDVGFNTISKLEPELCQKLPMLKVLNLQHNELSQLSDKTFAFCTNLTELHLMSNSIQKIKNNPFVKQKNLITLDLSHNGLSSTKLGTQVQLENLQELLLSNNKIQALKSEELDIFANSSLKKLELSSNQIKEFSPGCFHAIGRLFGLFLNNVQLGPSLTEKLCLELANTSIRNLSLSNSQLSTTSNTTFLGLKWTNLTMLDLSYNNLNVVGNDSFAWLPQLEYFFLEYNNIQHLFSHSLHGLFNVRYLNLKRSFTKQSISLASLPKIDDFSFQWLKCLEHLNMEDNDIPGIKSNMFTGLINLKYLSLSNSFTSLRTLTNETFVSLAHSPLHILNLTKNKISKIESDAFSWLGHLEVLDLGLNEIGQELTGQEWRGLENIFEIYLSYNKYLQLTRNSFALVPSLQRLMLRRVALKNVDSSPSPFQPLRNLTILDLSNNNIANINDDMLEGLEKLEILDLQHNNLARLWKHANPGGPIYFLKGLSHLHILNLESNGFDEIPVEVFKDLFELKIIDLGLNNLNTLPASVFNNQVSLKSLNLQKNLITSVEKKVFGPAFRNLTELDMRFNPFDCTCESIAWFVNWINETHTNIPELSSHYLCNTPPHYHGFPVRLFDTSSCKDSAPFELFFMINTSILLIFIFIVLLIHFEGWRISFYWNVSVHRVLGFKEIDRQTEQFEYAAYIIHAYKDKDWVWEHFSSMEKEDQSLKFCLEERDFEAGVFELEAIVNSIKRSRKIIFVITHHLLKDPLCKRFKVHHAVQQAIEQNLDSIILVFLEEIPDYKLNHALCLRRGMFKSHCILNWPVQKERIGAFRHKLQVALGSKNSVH

[3] = molecular target: T1, Toll-like receptor 9 (Homo sapiens) (UniProt Q9NR96); test: Agonist activity at human TLR9 stably expressed in HEK293 cells co-expressing secreted alkaline phosphatase assessed as NF-kappaB induction by liquid handler-assisted reporter gene assay; in short: as §1
T1 sequence (whole entry): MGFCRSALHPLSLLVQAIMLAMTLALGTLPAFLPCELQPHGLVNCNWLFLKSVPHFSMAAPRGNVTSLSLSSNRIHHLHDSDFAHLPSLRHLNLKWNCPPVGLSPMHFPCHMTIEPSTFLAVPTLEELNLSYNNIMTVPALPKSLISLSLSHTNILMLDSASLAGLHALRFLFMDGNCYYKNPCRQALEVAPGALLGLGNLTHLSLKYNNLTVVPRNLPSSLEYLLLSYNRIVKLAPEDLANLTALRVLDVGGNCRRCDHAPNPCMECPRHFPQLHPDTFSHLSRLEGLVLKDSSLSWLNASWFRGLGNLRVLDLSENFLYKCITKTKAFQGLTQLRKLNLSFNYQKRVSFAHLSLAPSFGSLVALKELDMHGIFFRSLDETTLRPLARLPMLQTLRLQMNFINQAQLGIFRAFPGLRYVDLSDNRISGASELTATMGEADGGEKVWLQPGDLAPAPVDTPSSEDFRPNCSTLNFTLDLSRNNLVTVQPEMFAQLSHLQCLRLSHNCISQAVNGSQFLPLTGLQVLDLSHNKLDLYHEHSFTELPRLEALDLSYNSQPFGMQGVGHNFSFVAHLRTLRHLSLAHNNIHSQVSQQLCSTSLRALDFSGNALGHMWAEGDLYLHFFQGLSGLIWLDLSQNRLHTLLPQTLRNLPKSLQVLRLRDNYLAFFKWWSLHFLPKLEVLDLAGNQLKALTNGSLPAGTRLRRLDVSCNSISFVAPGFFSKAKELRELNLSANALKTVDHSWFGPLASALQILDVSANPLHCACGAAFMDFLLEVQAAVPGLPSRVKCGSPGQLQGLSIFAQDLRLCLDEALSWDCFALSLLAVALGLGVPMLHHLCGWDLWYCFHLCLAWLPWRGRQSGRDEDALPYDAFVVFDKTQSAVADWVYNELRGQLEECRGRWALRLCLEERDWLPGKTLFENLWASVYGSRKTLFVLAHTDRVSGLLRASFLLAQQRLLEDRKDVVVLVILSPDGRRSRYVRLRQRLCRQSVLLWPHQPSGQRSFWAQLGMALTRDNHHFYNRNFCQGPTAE

[4] = molecular target: T2, Toll-like receptor 7 (Homo sapiens) (UniProt Q9NYK1); test: Agonist activity at human TLR7 stably expressed in HEK293 cells co-expressing secreted alkaline phosphatase assessed as NF-kappaB induction by liquid handler-assisted reporter gene assay; in short: as §1
T2 sequence (whole entry): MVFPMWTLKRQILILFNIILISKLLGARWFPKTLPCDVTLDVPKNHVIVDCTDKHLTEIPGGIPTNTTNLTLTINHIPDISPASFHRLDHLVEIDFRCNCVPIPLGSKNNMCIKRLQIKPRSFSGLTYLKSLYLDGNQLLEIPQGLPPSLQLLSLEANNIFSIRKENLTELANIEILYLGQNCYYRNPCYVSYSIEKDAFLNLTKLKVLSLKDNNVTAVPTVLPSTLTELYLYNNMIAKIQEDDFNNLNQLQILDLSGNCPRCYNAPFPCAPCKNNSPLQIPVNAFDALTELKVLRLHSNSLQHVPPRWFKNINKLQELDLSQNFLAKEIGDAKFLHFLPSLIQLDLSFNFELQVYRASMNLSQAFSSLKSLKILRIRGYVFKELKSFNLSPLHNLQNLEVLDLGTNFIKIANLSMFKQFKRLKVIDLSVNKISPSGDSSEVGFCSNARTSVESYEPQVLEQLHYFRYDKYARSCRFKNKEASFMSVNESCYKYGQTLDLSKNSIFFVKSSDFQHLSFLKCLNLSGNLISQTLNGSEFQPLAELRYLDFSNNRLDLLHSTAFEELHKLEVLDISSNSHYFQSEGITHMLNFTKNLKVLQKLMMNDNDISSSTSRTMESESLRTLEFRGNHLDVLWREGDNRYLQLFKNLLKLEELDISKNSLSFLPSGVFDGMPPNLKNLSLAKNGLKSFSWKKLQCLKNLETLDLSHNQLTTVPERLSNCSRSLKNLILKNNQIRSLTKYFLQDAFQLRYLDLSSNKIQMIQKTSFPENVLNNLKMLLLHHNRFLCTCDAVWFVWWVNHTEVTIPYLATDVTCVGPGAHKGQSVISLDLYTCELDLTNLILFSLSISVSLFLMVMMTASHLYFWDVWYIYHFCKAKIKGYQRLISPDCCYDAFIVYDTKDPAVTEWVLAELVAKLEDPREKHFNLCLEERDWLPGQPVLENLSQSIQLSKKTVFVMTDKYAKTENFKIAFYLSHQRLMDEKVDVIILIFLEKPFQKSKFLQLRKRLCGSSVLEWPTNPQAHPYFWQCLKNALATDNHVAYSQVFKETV

[5] = molecular target: T3, Nucleotide-binding oligomerization domain-containing protein 1 (Homo sapiens) (UniProt Q9Y239); test: Agonist activity at human NOD1 stably expressed in HEK293 cells co-expressing secreted alkaline phosphatase assessed as NF-kappaB induction by liquid handler-assisted reporter gene assay; in short: as §1
T3 sequence (whole entry): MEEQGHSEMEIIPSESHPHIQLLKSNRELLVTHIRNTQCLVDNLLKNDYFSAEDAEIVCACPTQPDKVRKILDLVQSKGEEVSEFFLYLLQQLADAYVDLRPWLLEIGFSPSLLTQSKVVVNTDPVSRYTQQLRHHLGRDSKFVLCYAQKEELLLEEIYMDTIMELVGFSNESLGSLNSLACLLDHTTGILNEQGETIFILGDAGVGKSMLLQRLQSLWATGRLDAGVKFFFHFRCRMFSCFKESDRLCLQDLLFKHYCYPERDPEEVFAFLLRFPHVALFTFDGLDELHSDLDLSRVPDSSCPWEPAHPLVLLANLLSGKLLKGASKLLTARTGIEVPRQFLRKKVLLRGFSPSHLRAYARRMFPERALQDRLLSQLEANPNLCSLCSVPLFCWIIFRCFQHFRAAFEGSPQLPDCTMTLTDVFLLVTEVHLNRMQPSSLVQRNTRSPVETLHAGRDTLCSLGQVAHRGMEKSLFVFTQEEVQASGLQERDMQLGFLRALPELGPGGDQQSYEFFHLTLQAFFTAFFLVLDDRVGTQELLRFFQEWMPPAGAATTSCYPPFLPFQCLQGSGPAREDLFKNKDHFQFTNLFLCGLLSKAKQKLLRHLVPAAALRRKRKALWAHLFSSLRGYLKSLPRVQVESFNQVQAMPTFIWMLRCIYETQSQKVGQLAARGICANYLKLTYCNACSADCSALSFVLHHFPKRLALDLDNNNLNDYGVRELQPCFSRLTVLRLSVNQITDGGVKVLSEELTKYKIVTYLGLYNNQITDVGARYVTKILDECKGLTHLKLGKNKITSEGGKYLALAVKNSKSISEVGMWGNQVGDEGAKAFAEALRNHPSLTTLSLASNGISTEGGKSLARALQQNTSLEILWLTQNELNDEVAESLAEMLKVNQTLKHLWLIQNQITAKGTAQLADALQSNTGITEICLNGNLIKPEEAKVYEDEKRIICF

[6] = molecular target: Nucleotide-binding oligomerization domain-containing protein 2 (Homo sapiens, UniProt Q9HC29); test: Agonist activity at human NOD2 stably expressed in HEK293 cells co-expressing secreted alkaline phosphatase assessed as NF-kappaB induction by liquid handler-assisted reporter gene assay; in short: as §1
Sequence of Nucleotide-binding oligomerization domain-containing protein 2 (Q9HC29 whole entry, the tested form may be a part): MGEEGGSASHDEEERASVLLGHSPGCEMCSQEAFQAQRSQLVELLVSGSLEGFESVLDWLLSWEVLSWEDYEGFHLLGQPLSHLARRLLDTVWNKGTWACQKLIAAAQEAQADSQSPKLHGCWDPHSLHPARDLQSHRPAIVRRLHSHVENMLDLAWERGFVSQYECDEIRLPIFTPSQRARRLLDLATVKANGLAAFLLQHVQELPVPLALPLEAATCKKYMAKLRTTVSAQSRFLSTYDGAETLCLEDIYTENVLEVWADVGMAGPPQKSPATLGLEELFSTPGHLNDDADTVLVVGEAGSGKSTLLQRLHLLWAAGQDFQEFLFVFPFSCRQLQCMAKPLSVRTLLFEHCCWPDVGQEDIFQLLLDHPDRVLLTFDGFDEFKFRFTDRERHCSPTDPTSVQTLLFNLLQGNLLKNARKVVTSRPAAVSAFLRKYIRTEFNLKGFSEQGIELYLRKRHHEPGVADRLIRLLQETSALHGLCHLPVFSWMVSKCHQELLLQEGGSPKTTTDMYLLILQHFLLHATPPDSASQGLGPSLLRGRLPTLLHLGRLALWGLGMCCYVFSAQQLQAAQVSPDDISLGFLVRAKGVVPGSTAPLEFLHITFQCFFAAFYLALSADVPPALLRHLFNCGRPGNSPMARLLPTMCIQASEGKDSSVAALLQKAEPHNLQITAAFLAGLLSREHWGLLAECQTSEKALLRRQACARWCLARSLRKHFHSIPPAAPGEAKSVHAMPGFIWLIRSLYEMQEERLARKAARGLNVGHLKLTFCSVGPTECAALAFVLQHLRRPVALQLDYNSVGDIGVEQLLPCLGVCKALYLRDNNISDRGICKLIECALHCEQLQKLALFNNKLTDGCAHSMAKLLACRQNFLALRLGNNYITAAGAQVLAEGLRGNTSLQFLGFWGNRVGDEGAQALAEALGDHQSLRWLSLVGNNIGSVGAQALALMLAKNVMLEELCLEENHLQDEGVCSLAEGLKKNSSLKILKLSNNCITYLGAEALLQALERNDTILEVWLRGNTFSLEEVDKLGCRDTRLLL

[7] = molecular target: Toll-like receptor 5 (Homo sapiens) (UniProt O60602); test: Agonist activity at human TLR5 stably expressed in HEK293 cells co-expressing secreted alkaline phosphatase assessed as NF-kappaB induction by liquid handler-assisted reporter gene assay; in short: as §1
Sequence of Toll-like receptor 5 (Homo sapiens) (O60602 whole entry): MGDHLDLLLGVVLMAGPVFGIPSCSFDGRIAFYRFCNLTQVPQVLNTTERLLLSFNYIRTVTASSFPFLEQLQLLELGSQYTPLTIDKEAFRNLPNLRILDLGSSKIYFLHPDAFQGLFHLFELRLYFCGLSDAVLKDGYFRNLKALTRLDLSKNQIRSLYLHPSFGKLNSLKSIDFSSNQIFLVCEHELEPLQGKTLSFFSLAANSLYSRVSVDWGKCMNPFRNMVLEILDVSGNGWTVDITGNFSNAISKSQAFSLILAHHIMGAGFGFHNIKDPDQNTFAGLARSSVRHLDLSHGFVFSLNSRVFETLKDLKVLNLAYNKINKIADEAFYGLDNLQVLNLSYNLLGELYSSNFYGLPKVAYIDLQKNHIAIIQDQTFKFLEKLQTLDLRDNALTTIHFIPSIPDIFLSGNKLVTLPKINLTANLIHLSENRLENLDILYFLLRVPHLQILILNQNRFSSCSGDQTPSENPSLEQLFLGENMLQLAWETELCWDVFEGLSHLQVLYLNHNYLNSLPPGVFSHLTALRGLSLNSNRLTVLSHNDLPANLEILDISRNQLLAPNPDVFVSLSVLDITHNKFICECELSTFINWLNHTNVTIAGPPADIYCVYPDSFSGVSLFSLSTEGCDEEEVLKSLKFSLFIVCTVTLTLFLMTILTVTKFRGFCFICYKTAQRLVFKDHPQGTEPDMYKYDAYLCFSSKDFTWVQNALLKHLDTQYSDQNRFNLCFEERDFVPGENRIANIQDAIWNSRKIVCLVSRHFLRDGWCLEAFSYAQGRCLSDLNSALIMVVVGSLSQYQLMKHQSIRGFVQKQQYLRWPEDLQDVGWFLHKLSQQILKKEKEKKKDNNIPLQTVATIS

[8] = molecular target: Toll-like receptor 2 (Homo sapiens) (UniProt O60603); test: Agonist activity at human TLR2 stably expressed in HEK293 cells co-expressing secreted alkaline phosphatase assessed as NF-kappaB induction by liquid handler-assisted reporter gene assay; in short: as §1
Sequence of Toll-like receptor 2 (Homo sapiens) (O60603 whole entry): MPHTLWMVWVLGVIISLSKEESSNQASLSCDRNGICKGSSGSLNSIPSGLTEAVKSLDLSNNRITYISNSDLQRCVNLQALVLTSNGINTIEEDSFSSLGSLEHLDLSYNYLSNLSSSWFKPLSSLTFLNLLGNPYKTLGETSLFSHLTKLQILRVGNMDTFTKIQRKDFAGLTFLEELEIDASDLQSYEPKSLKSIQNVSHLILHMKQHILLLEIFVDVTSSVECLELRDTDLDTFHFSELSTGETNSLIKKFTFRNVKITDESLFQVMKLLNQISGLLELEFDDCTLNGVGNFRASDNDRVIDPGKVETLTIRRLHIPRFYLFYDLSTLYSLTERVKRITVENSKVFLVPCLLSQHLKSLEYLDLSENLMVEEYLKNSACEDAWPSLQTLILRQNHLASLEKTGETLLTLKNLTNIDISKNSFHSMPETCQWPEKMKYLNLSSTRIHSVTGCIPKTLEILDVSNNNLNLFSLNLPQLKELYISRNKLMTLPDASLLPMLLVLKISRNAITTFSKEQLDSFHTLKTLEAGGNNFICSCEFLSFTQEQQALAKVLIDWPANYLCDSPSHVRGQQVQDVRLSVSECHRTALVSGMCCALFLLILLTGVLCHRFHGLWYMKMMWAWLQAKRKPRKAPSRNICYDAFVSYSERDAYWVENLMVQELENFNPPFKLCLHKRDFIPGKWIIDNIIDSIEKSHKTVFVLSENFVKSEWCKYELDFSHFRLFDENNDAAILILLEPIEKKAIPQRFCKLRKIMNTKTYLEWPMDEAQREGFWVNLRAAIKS

Measured: Activity

CCCCCn1c(N)nc2c(CC)cccc21
inactive: [1] | [2] | [3] | [4] | [5] | [6] | [7] | [8]

CCCCCn1c(N)nc2c(O)cccc21
inactive: [1] | [2] | [3] | [4] | [5] | [6] | [7] | [8]

CCCCCn1c(N)nc2ccc(C)cc21
inactive: [1] | [2] | [3] | [4] | [5] | [6] | [7] | [8]

CCCCCn1c(N)nc2cccc(C)c21
inactive: [1] | [2] | [3] | [4] | [5] | [6] | [7] | [8]

CCCCCn1c(N)nc2c(OC)cccc21
inactive: [1] | [2] | [3] | [4] | [5] | [6] | [7] | [8]

CCCCCn1c(N)nc2c3ccccc3ccc21
inactive: [1] | [2] | [3] | [4] | [5] | [6] | [7] | [8]

CCCCn1c(N)nc2ccccc21
inactive: [1] | [2] | [3] | [4] | [5] | [6] | [7] | [8]

CCCCCCn1c(N)nc2ccccc21
inactive: [1] | [2] | [3] | [4] | [5] | [6] | [7] | [8]

CCCCCn1c(N)nc2ccccc21
inactive: [1] | [2] | [3] | [4] | [5] | [6] | [7] | [8]

CCCCCn1c(N)nc2cc(C)ccc21
inactive: [1] | [2] | [3] | [4] | [5] | [6] | [7] | [8]
